Source: PubChem (several laboratories)
Many of the other results were omitted from the sample, so hits are more common in it than they were.
697 NFkB inh – inhibitors of the PMA/ionomycin-induced NF-kB reporter in 697 B cells; 697 B-cell NF-kB luciferase reporter, 16 h; inhibition, % at 4 µM; 330,000 compounds, 0.33% hits; in the data active = inhibition above about 35%
Jurkat NFkB inh – lowers PMA/ionomycin-induced NF-kB signal in Jurkat cells; PMA/ionomycin-induced NF-kB luciferase reporter, luminescence; 330,000 compounds, 0.53% hits; inhibition, % at 4 µM; in the data active = inhibition above about 50%
CHOP inhibitor – inhibitors of CHOP induction in ER stress response | inhibition, % at 10 µM | 220,000 compounds, 3.8% hits | CHO-K1 CHOP-promoter luciferase, tunicamycin-induced, 15-18 h;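 active = compounds that reduced the stress-induced luciferase reporter signal by more than about 70% of percent inhibition, limit read from the data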
CHOP UPR activ – activators of apoptotic arm of unfolded protein response (CHOP); CHO-CHOP luciferase reporter, UPR activation, luminescence; percent of tunicamycin response over DMSO baseline; activation, % at 10 µM; 330,000 compounds, 0.34% hits;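 active = at 10 µM dose, activation of 40% or more, normalized to positive control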
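Test system: CHO-CHOP cells, stable luciferase reporter of PERK-eIF2a-CHOP signalling | Quantity: 500 CHO-CHOP cells per well | Buffer or medium: F12 plus 10% serum | Compound dosing: 10 µM single point, 0.5% DMSO | Schedule: 6 h compound treatment, 37 °C | Signal: Luciferase luminescence | Control set: Tunicamycin high control, DMSO low control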
UPR XBP1 act – adaptive UPR (XBP1) activation; 330,000 compounds, 0.33% hits; CHO-XBP1 luciferase reporter, IRE1-XBP1 UPR activation, luminescence; percent of tunicamycin response, DMSO as zero; AID 463104; activation, % at 20 µM;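 active = versus positive control, 20 µM dose yields 30% or more activation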
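Signal: luciferase luminescence; Assay system: CHO-XBP1 luciferase reporter cells; Amount: one thousand reporter cells per well; Dosing: 20 µM single concentration, DMSO 1%; Benchmarks: high control tunicamycin 10 µg/mL final, low control DMSO vehicle only; Schedule: 6 h compound exposure at 37 °C, 5% CO2; Evaluation: percent activation relative to tunicamycin reference.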
UPR CHOP confirm – apoptotic UPR (CHOP) activation, confirmed; shares compounds with CHOP UPR activ; CHO-CHOP cells, CHOP-luciferase reporter luminescence; percent of tunicamycin response, DMSO as zero; activation, % at 10 µM; 1,000 compounds, 64% hits; in the data active = activation above about 33%
Each line names hits and unclear results; the compound was inactive in the other large screens (follow-up assays come after a bar, where shown).

COc1ccc(NC(=S)Nc2cc(C)[nH]n2)cc1Cl	none
Cc1[nH]c2ccccc2c1CCNC(=O)c1ccc2c(c1[N+](=O)[O-])C(=O)c1ccccc1C2=O	none
CCOC(=O)c1cnc(Nc2nc3ccccc3o2)nc1CSc1ncccn1	none (no result: CHOP inhibitor)
COc1ccc(CCN2CCC(Nc3nc4ccccc4n3Cc3ccc(F)cc3)CC2)cc1	CHOP UPR activ 56 (no result: CHOP inhibitor) | UPR CHOP confirm 44
Oc1ccc(-c2csc(Nc3ccccn3)n2)cc1O	CHOP UPR activ 168 (no result: CHOP inhibitor) | UPR CHOP confirm 130
O=C(O)C1CCN(S(=O)(=O)c2ccc(N3CCCC3C(=O)O)c([N+](=O)[O-])c2)CC1 (configuration not stated)	none (no result: CHOP inhibitor)
COC(=O)C1=C(C)NC(C)=C(C(=O)OC)C1/C=C/c1ccccc1	none
O=C(CSc1nccc(=O)[nH]1)Nc1cccc2ccccc12	none (no result: CHOP inhibitor)
Oc1c(C(c2ccccn2)N2CCC(Cc3ccccc3)CC2)cc(Cl)c2cccnc12 (configuration not stated)	CHOP UPR activ 43 | UPR CHOP confirm 74
CN1C(c2ccccc2)CC(=NO)CC1c1ccccc1 (configuration not stated)	none (no result: CHOP inhibitor)
CC(=O)Oc1ccc(OC(C)=O)c(SCCCCCN2CCOCC2)c1	CHOP UPR activ 73 | UPR CHOP confirm 33
CN(c1ccc(O)cc1)c1nc(-c2cccs2)cs1	CHOP UPR activ 48 | UPR CHOP confirm inactive
COC(=O)N/N=C(\C)c1ccc(-n2ccnc2)cc1	none
CC1=CN2C(=N)/C(=C/c3cn(CCCOc4ccccc4C)c4ccccc34)C(=O)N=C2S1	CHOP UPR activ 44 | UPR CHOP confirm inactive
CCc1ccccc1NC(=S)N=Nc1c(O)n(C)c2ccc(S(=O)(=O)N3CCOCC3)cc12	CHOP UPR activ 51 | UPR CHOP confirm 53
Cc1cc(C(=O)CCl)c(C)n1Cc1ccco1	CHOP UPR activ 99 | UPR CHOP confirm 236
O=C(CN1C(=O)NC2(CCc3ccccc32)C1=O)Nc1cc(C(F)(F)F)ccc1N1CCOCC1 (configuration not stated)	none (no result: CHOP inhibitor)
COc1ccc(/C=C/C(=O)c2ccccc2)cc1COc1ccc(F)cc1	none
Fc1ccc(Sc2ccccc2CNC2=NCCN2)cc1	none
NC(=O)c1sc2nc(-c3cccnc3)ccc2c1N	none
CCNC(=O)NC(=O)CN(C)c1ccccc1	none
COc1ccc(Cl)cc1NC(=O)c1cc(-c2ccccc2O)n[nH]1	none
O=c1c2c3c(sc2ncn1/N=C/c1ccc([N+](=O)[O-])o1)CCCC3	CHOP UPR activ 213 | UPR CHOP confirm 195
CCN(CC)c1ccc(/C=C2\C(=O)N(c3nnc(C)c(=O)[nH]3)N=C2C)cc1	CHOP UPR activ 221 | UPR CHOP confirm 832
CCC(C)(C)n1nnnc1C(c1cccnc1)N1CCC(Cc2ccccc2)CC1 (configuration not stated)	none
O=C(NCc1ccccc1)c1ccc(NC(=O)C2CCCO2)cc1 (configuration not stated)	none (no result: CHOP inhibitor)
Cc1cccc(/C=C/C(=O)c2ccc([N+](=O)[O-])o2)c1	CHOP UPR activ 217 (no result: CHOP inhibitor) | UPR CHOP confirm 142
O=C(CNC(=O)C1CCCCC1)NNC(=O)c1ccccc1Br	none (no result: CHOP inhibitor)
Cc1cc(C)nc(SCC(=O)NN=Cc2ccc(C)o2)n1	none (no result: CHOP inhibitor)
Oc1ccc(-c2csc(Nc3cccc4ccccc34)n2)cc1O	CHOP UPR activ 131 (no result: CHOP inhibitor) | UPR CHOP confirm 142
COc1ccc2c(C(=O)CCl)c[nH]c2c1	CHOP UPR activ 238 | UPR CHOP confirm 205
COc1ccc(/C=C/C(=O)Oc2ccc(C)cc2)cc1	CHOP UPR activ 43 (no result: CHOP inhibitor) | UPR CHOP confirm 40
CCN1CCCC1CNC(=O)Cn1nc(C)n2nc(-c3ccccc3)cc2c1=O (configuration not stated)	none (no result: CHOP inhibitor)
C/C(=N\NC(=O)c1cc2ccccc2cc1O)c1ccccn1	CHOP UPR activ 245 (no result: CHOP inhibitor) | UPR CHOP confirm 292
Cc1ccc(C(=O)NNC(=O)Cn2ccc(C(F)(F)F)n2)o1	none (no result: CHOP inhibitor)
Cc1ccccc1/C=C/C(=O)c1ccc([N+](=O)[O-])o1	CHOP UPR activ 112 (no result: CHOP inhibitor) | UPR CHOP confirm 68
Cc1ccnc(Nc2nc(-c3ccc(O)c(O)c3)cs2)c1	CHOP UPR activ 76 (no result: CHOP inhibitor) | UPR CHOP confirm 181
O=C(Nc1nc(-c2ccccn2)cs1)c1ccc(Br)s1	CHOP UPR activ 60 | UPR CHOP confirm 42
Cc1cc(C(=O)CCl)c(C)n1CCc1ccccc1	CHOP UPR activ 196 | UPR CHOP confirm 204
Cc1cccc(CSc2cccc3cccnc23)c1	CHOP UPR activ 407 | UPR CHOP confirm 254
C1=CC2=NC34CCCCC3CC3=C(CCCC3)N4C2=CC1=NC1CCCCC1 (configuration not stated)	CHOP UPR activ 49 (no result: CHOP inhibitor) | UPR CHOP confirm inactive
CCOC(=O)CSc1cccc2cccnc12	CHOP UPR activ 231 | UPR CHOP confirm 202
CCCC(=O)NC(c1ccccc1)c1ccc2cccnc2c1O (configuration not stated)	CHOP UPR activ 51 (no result: CHOP inhibitor) | UPR CHOP confirm inactive
COc1ccc(-c2cc(C(F)(F)F)nc(S(=O)(=O)CCCC(=O)Nc3cccc(O)c3)n2)cc1OC	CHOP UPR activ 55 | UPR CHOP confirm inactive
O=C(Nc1ccc(-c2nc3ccccc3o2)cc1)c1cc(-n2cnnc2)ccc1Cl	none
Nc1n[nH]c(S(=O)(=O)CCCc2ccccc2)n1	none
Cc1cc(C)c(C(=O)C(C)OC(=O)c2ccc(Cl)nc2)cc1C (configuration not stated)	none (no result: CHOP inhibitor)
COc1cc(NC(=O)C2CCCCN2)ccc1OCC(C)C (configuration not stated)	none
Cn1c(CNC(=O)CNS(=O)(=O)c2ccc(F)cc2F)cc(=O)n(C)c1=O	none (no result: CHOP inhibitor)
Oc1c(C(c2ccccc2Cl)N2CCCC2)ccc2cccnc12 (configuration not stated)	CHOP inhibitor 102, CHOP UPR activ 106 | UPR CHOP confirm 132
Cc1csc(NC(=O)CSc2nnc(C)s2)n1	none
Cc1[nH]c2ccccc2c1/C=N/Nc1nc2ccccc2[nH]1	CHOP UPR activ 87 | UPR CHOP confirm inactive
Cc1noc2ncnc(Sc3ccc(Cl)cc3)c12	CHOP UPR activ 188 | UPR CHOP confirm 118
COc1ccc(C(=O)/C=C2/C(=O)Nc3ccccc32)c(OC)c1	CHOP UPR activ 109 (no result: CHOP inhibitor) | UPR CHOP confirm 114
